Laboratory results: ChEMBL document CHEMBL3351861, “New synthetic sulfone derivatives inhibit growth, adhesion and the leucine arylamidase APE2 gene expression of Candida albicans in vitro” (2015)
≈ marks a conversion by molar mass, not a printed value.

Experiments:
Candida albicans [1] = assay: Antifungal activity against Candida albicans CAI4 expressing delta-cph1 (CPH1) gene assessed as growth inhibition at 8 ug/ml by CLSI M27-A3 method; assay type: functional; conditions: read-out: GI
Summary of the method: (§1)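 CLSI M27-A3 broth microdilution in RPMI, read after 48 h. Strains pre-grown 18 h in YEPD at 30°C. Final inoculum 0.5×10^2–2.5×10^3 cells/ml. Two-fold dilutions in RPMI came from a 1600 µg/ml stock in water with 9% DMSO; final DMSO was 0.09%. OD405 read, % inhibition = 100 − (CTW−SCW)/(GCW−SCW). Triplicate on three occasions, mean±SD.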

Candida albicans [2] = assay: Inhibition of cell adhesion of compound pre-treated Candida albicans CAI4 expressing delta-efg1 gene to human Caco2 cells assessed as cell adhesion level at 4 ug/ml pre-incubated for 18 hrs by colony counting method (reference value: 2.1 +/- 3.52%); assay type: functional, Caco-2; set-up: scale not given: the % may be the effect or the level left
Candida albicans [3] = assay: Inhibition of cell adhesion of compound pre-treated Candida albicans 90028 to human Caco2 cells assessed as cell adhesion level at 16 ug/ml pre-incubated for 18 hrs by colony counting method (reference value: 1.58 +/- 0.67%); assay type: functional, Caco-2; set-up: scale not given: the % may be the effect or the level left
Candida albicans [4] = assay: Antifungal activity against Candida albicans CAI4 expressing delta-cph1/delta-efg1 (EFG1) gene assessed as growth inhibition at 0.25 ug/ml by CLSI M27-A3 method; assay type: functional; conditions: read-out: GI; summary of the method: as §1
Candida albicans [5] = assay: Inhibition of cell adhesion of compound pre-treated Candida albicans CAI4 expressing delta-efg1 gene to human Caco2 cells assessed as cell adhesion level at 8 ug/ml pre-incubated for 18 hrs by colony counting method (reference value: 2.1 +/- 3.52%); assay type: functional, Caco-2; set-up: scale not given: the % may be the effect or the level left
Candida albicans [6] = assay: Antifungal activity against Candida albicans CAI4 expressing delta-efg1 (EFG1) gene assessed as growth inhibition at 8 ug/ml by CLSI M27-A3 method; assay type: functional; conditions: read-out: GI; summary of the method: as §1
Candida albicans [7] = assay: Antifungal activity against Candida albicans CAI4 expressing delta-cph1 (CPH1) gene assessed as growth inhibition at 2 ug/ml by CLSI M27-A3 method; assay type: functional; conditions: read-out: GI; summary of the method: as §1
Candida albicans [8] = assay: Antifungal activity against Candida albicans CAI4 expressing delta-efg1 gene assessed as growth inhibition at by CLSI M27-A3 method; assay type: functional
Summary of the method: (§2)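 CLSI M27-A3 broth microdilution in RPMI. Final inoculum 0.5×10^2 to 2.5×10^3 cells/ml. Seven two-fold concentrations from 0.25 to 16 µg/ml, with DMSO held at 0.09% (v/v) in all wells. Compound-free growth controls and sterility controls are run for each strain. […] Triplicate on three occasions.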

Candida albicans [9] = assay: Inhibition of cell adhesion of compound pre-treated Candida albicans CAI4 expressing delta-cph1 gene to human Caco2 cells assessed as cell adhesion level at 4 ug/ml pre-incubated for 18 hrs by colony counting method (reference value: 1.6 +/- 0.65%); assay type: functional, Caco-2; set-up: scale not given: the % may be the effect or the level left
Candida albicans [10] = assay: Inhibition of cell adhesion of compound pre-treated Candida albicans CAI4 expressing delta-cph1 (CPH1) gene to human Caco2 cells assessed as cell adhesion level at 4 ug/ml pre-incubated for 18 hrs by colony counting method (reference value: 5.37 +/- 12.4%); assay type: functional, Caco-2; set-up: scale not given: the % may be the effect or the level left
Candida albicans [11] = assay: Antifungal activity against Candida albicans CAI4 expressing delta-cph1/delta-efg1 (EFG1) gene assessed as growth inhibition at 16 ug/ml by CLSI M27-A3 method; assay type: functional; conditions: read-out: GI; summary of the method: as §1
Candida albicans [12] = assay: Antifungal activity against Candida albicans CAI4 expressing delta-cph1/delta-efg1 (EFG1) gene assessed as growth inhibition at by CLSI M27-A3 method; assay type: functional
Candida albicans [13] = assay: Antifungal activity against Candida albicans CAI4 expressing delta-cph1/delta-efg1 gene assessed as growth inhibition at 8 ug/ml by CLSI M27-A3 method; assay type: functional; conditions: read-out: GI; summary of the method: as §1
Candida albicans [14] = assay: Antifungal activity against Candida albicans CAI4 expressing delta-efg1 gene assessed as growth inhibition at 4 ug/ml by CLSI M27-A3 method; assay type: functional; conditions: read-out: GI; summary of the method: as §2
Candida albicans [15] = assay: Antifungal activity against Candida albicans CAI4 expressing delta-cph1/delta-efg1 gene assessed as growth inhibition at 2 ug/ml by CLSI M27-A3 method; assay type: functional; conditions: read-out: GI; summary of the method: as §1
Candida albicans [16] = assay: Antifungal activity against Candida albicans CAI4 expressing delta-cph1/delta-efg1 (EFG1) gene assessed as growth inhibition at 4 ug/ml by CLSI M27-A3 method; assay type: functional; conditions: read-out: GI; summary of the method: as §1
Candida albicans [17] = assay: Antifungal activity against Candida albicans CAI4 expressing delta-efg1 gene assessed as growth inhibition at 16 ug/ml by CLSI M27-A3 method; assay type: functional; conditions: read-out: GI; summary of the method: as §2
Candida albicans [18] = assay: Inhibition of cell adhesion of compound pre-treated Candida albicans CAI4 expressing delta-cph1 (CPH1) gene to human Caco2 cells assessed as cell adhesion level at 16 ug/ml pre-incubated for 18 hrs by colony counting method (reference value: 5.37 +/- 12.4%); assay type: functional, Caco-2; set-up: scale not given: the % may be the effect or the level left
Candida albicans [19] = assay: Antifungal activity against Candida albicans CAI4 expressing delta-cph1 (CPH1) gene assessed as growth inhibition at 0.25 ug/ml by CLSI M27-A3 method; assay type: functional; conditions: read-out: GI; summary of the method: as §1
Candida albicans [20] = assay: Antifungal activity against Candida albicans 90028 assessed as growth inhibition at 1 ug/ml by CLSI M27-A3 method; assay type: functional; conditions: read-out: GI; summary of the method: as §1
Candida albicans [21] = assay: Inhibition of cell adhesion of compound pre-treated Candida albicans CAI4 expressing delta-cph1 gene to human Caco2 cells assessed as cell adhesion level at 8 ug/ml pre-incubated for 18 hrs by colony counting method (reference value: 1.6 +/- 0.65%); assay type: functional, Caco-2; set-up: scale not given: the % may be the effect or the level left
Candida albicans [22] = assay: Antifungal activity against Candida albicans CAI4 expressing delta-cph1/delta-efg1 (EFG1) gene assessed as growth inhibition at 0.5 ug/ml by CLSI M27-A3 method; assay type: functional; conditions: read-out: GI; summary of the method: as §1
Candida albicans [23] = assay: Inhibition of cell adhesion of compound pre-treated Candida albicans CAI4 expressing delta-efg1/delta-cph1 gene to human Caco2 cells assessed as cell adhesion level at 2 ug/ml pre-incubated for 18 hrs by colony counting method (reference value: 1.22 +/- 0.78%); assay type: functional, Caco-2; set-up: scale not given: the % may be the effect or the level left
Candida albicans [24] = assay: Antifungal activity against Candida albicans CAI4 expressing delta-cph1/delta-efg1 gene assessed as growth inhibition at 1 ug/ml by CLSI M27-A3 method; assay type: functional; conditions: read-out: GI; summary of the method: as §1
Candida albicans [25] = assay: Antifungal activity against Candida albicans CAI4 expressing delta-cph1 (CPH1) gene assessed as growth inhibition at 1 ug/ml by CLSI M27-A3 method; assay type: functional; conditions: read-out: GI; summary of the method: as §1
Candida albicans [26] = assay: Inhibition of cell adhesion of compound pre-treated Candida albicans CAI4 expressing delta-efg1 (EFG1) gene to human Caco2 cells assessed as cell adhesion level at 16 ug/ml pre-incubated for 18 hrs by colony counting method (reference value: 2.6 +/- 2.33%); assay type: functional, Caco-2; set-up: scale not given: the % may be the effect or the level left
Candida albicans [27] = assay: Antifungal activity against Candida albicans CAI4 expressing delta-cph1 gene assessed as growth inhibition at by CLSI M27-A3 method; assay type: functional
Candida albicans [28] = assay: Antifungal activity against Candida albicans 90028 assessed as growth inhibition at by CLSI M27-A3 method; assay type: functional
Candida albicans [29] = assay: Antifungal activity against Candida albicans CAI4 expressing delta-efg1 gene assessed as growth inhibition at 1 ug/ml by CLSI M27-A3 method; assay type: functional; conditions: read-out: GI; summary of the method: as §2
Candida albicans [30] = assay: Antifungal activity against Candida albicans CAI4 expressing delta-efg1 gene assessed as growth inhibition at 2 ug/ml by CLSI M27-A3 method; assay type: functional; conditions: read-out: GI; summary of the method: as §2
Candida albicans [31] = assay: Antifungal activity against Candida albicans 90028 assessed as growth inhibition at 8 ug/ml by CLSI M27-A3 method; assay type: functional; conditions: read-out: GI; summary of the method: as §1

SMILES | inhibition of growth at 8 µg/mL (Candida albicans [1]) | Activity (Candida albicans [2]) | Activity (Candida albicans [3]) | inhibition of growth at 0.25 µg/mL (Candida albicans [4]) | Activity (Candida albicans [5]) | inhibition of growth at 8 µg/mL (Candida albicans [6]) | inhibition of growth at 2 µg/mL (Candida albicans [7]) | MIC90 (Candida albicans [8]) | Activity (Candida albicans [9]) | Activity (Candida albicans [10]) | inhibition of growth at 16 µg/mL (Candida albicans [11]) | MIC90 (Candida albicans [12]) | inhibition of growth at 8 µg/mL (Candida albicans [13]) | inhibition of growth at 4 µg/mL (Candida albicans [14]) | inhibition of growth at 2 µg/mL (Candida albicans [15]) | inhibition of growth at 4 µg/mL (Candida albicans [16]) | inhibition of growth at 16 µg/mL (Candida albicans [17]) | Activity (Candida albicans [18]) | inhibition of growth at 0.25 µg/mL (Candida albicans [19]) | inhibition of growth at 1 µg/mL (Candida albicans [20]) | also measured
NNc1ccc(S(=O)(=O)C(Cl)(Br)Br)cc1[N+](=O)[O-] | 99.7% | 0.69% | 1.6% | 72% | 0.63% | 99.8% | 99.3% | 4 µg/mL (≈ 9.45 µM) | 0.22% | 0.76% | 100% | 4 µg/mL (≈ 9.45 µM) | 100% | 100% | 100% | 99.1% | 100% | 0.78% | 98.6% | 97.4% | Activity (Candida albicans [21]): 0.56%; inhibition of growth at 0.5 µg/mL (Candida albicans [22]): 98.8%; Activity (Candida albicans [23]): 2.94%; inhibition of growth at 1 µg/mL (Candida albicans [24]): 100%; inhibition of growth at 1 µg/mL (Candida albicans [25]): 98.8%; Activity (Candida albicans [26]): 0.89%; MIC90 (Candida albicans [27]): 4 µg/mL (≈ 9.45 µM); MIC90 (Candida albicans [28]): 4 µg/mL (≈ 9.45 µM); inhibition of growth at 1 µg/mL (Candida albicans [29]): 99.5%; inhibition of growth at 2 µg/mL (Candida albicans [30]): 99.7%; inhibition of growth at 8 µg/mL (Candida albicans [31]): 100%
O=[N+]([O-])c1cc(S(=O)(=O)C(Cl)(Cl)Br)ccc1Cl | 99.8% | 1.14% | 0.68% | 96.5% | 0.49% | 99.4% | 99.2% | 16 µg/mL (≈ 41.7 µM) | 0.55% | 1.39% | 99.8% | 16 µg/mL (≈ 41.7 µM) | 99.4% | 99% | 98.8% | 99.5% | 99.6% | 0.48% | 96.7% | 98.8% | Activity (Candida albicans [21]): 0.35%; inhibition of growth at 0.5 µg/mL (Candida albicans [22]): 98.8%; Activity (Candida albicans [23]): 0.78%; inhibition of growth at 1 µg/mL (Candida albicans [24]): 98.8%; inhibition of growth at 1 µg/mL (Candida albicans [25]): 98.7%; Activity (Candida albicans [26]): 0.77%; MIC90 (Candida albicans [27]): 16 µg/mL (≈ 41.7 µM); MIC90 (Candida albicans [28]): 16 µg/mL (≈ 41.7 µM); inhibition of growth at 1 µg/mL (Candida albicans [29]): 98.5%; inhibition of growth at 2 µg/mL (Candida albicans [30]): 98.9%; inhibition of growth at 8 µg/mL (Candida albicans [31]): 99.5%
O=[N+]([O-])c1cc(S(=O)(=O)C(Cl)Cl)ccc1Cl | 99.4% | 0.97% | 1.19% | 98.8% | 0.69% | 98.9% | 98.6% | 16 µg/mL (≈ 52.5 µM) | 0.99% | 1.28% | 99.4% | 16 µg/mL (≈ 52.5 µM) | 99.4% | 99.5% | 99.1% | 99.3% | 99.5% | 2.28% | 91.8% | 99.2% | Activity (Candida albicans [21]): 0.8%; inhibition of growth at 0.5 µg/mL (Candida albicans [22]): 99%; Activity (Candida albicans [23]): 0.47%; inhibition of growth at 1 µg/mL (Candida albicans [24]): 99.1%; inhibition of growth at 1 µg/mL (Candida albicans [25]): 98.8%; Activity (Candida albicans [26]): 0.79%; MIC90 (Candida albicans [27]): 16 µg/mL (≈ 52.5 µM); MIC90 (Candida albicans [28]): 16 µg/mL (≈ 52.5 µM); inhibition of growth at 1 µg/mL (Candida albicans [29]): 99.4%; inhibition of growth at 2 µg/mL (Candida albicans [30]): 99.4%; inhibition of growth at 8 µg/mL (Candida albicans [31]): 99.3%
